Experimental data: ChEMBL document CHEMBL4689842, “EUbOPEN Chemogenomics Library wave 1” (2021)
“And” between values parts separate entries of the source, which are not always exact repeats. Identical values can stand only once.

Tested on: U2OS
Test: Multiplex assay against U2OS
Format: toxicity, cell-based
Conditions: human
Outline: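 Hoechst33342, BioTracker Green Microtubule Cytoskeleton Dye, MitoTracker Red and Annexin V Alexa Fluor 680 were added to live cells at seeding, and imaging on a CQ1 microscope at 37°C and 5% CO2 followed compound addition. Gating by CellPathfinder machine learning separated cells into Hoechst high-intensity objects or normal cells, then normal cells into healthy, pyknosed or fragmented nuclei, then pyknosed cells into mitotic or apoptotic. Per cents of healthy-nucleus cells are reported for the tubulin, mitochondrial-mass and membrane-permeability phenotypes.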

[1] = 12 h, 1 µM, compound concentration 1 uM, replicate 1
[2] = 12 h, 1 µM, compound concentration 1 uM, replicate 2
[3] = 12 h, 10 µM, compound concentration 10 uM, replicate 1
[4] = 12 h, 10 µM, compound concentration 10 uM, replicate 2
[5] = 24 h, 1 µM, compound concentration 1 uM, replicate 1
[6] = 24 h, 1 µM, compound concentration 1 uM, replicate 2
[7] = 24 h, 10 µM, compound concentration 10 uM, replicate 1
[8] = 24 h, 10 µM, compound concentration 10 uM, replicate 2
[9] = 48 h, 10 µM, compound concentration 10 uM, replicate 1
[10] = 48 h, 10 µM, compound concentration 10 uM, replicate 2

COCC(=O)NC/C=C/c1ccc2ncnc(Nc3ccc(Oc4ccc(C)nc4)c(C)c3)c2c1 [CP-724714]
Population Apoptotic (%) [1]: 40% and 33% | Population Fragmented Nuclei (%) [1]: 7% and 4% | Population Healthy Nuclei (%) [1]: 80% and 89% | Population Hoechst High Intensity Objects (%) [1]: 3% | Population Membrane Permeable-Phenotype (%) [1]: 42% and 18% | Population Mitochondria Different-Phenotype (%) [1]: 29% and 18% | Population Mitotic Cells (%) [1]: 60% and 66% | Population Normal (%) [1]: 96% | Population Pyknosed Nuclei (%) [1]: 11% and 6% | Population Tubulin-Different-Phenotype (%) [1]: 18% | Total Cell Count [1]: 178 and 153 | Population Fragmented Nuclei (%) [2]: 3% and 8% | Population Healthy Nuclei (%) [2]: 82% and 87% | Population Hoechst High Intensity Objects (%) [2]: 6% and 4% | Population Membrane Permeable-Phenotype (%) [2]: 49% and 27% | Population Mitochondria Different-Phenotype (%) [2]: 43% and 20% | Population Mitotic Cells (%) [2]: 53% and 100% | Population Normal (%) [2]: 93% and 95% | Total Cell Count [2]: 95 and 141 | Population Apoptotic (%) [3]: 51% | Population Fragmented Nuclei (%) [3]: 17% | Population Healthy Nuclei (%) [3]: 62% | Population Hoechst High Intensity Objects (%) [3]: 13% | Population Membrane Permeable-Phenotype (%) [3]: 35% | Population Mitochondria Different-Phenotype (%) [3]: 87% | Population Mitotic Cells (%) [3]: 48% | Population Normal (%) [3]: 86% | Population Pyknosed Nuclei (%) [3]: 20% | Total Cell Count [3]: 167 | Population Apoptotic (%) [4]: 80% | Population Fragmented Nuclei (%) [4]: 18% | Population Healthy Nuclei (%) [4]: 63% | Population Hoechst High Intensity Objects (%) [4]: 11% | Population Membrane Permeable-Phenotype (%) [4]: 37% | Population Mitochondria Different-Phenotype (%) [4]: 94% | Population Mitotic Cells (%) [4]: 20% | Population Normal (%) [4]: 88% | Population Pyknosed Nuclei (%) [4]: 18% | Population Tubulin-Different-Phenotype (%) [4]: 100% | Total Cell Count [4]: 62 | Population Apoptotic (%) [5]: 50% and 38% | Population Fragmented Nuclei (%) [5]: 10% and 2% | Population Healthy Nuclei (%) [5]: 71% and 90% | Population Hoechst High Intensity Objects (%) [5]: 1% and 2% | Population Mitotic Cells (%) [5]: 50% and 61% | Population Normal (%) [5]: 98% and 97% | Population Pyknosed Nuclei (%) [5]: 17% | Total Cell Count [5]: 186 and 209 | Population Apoptotic (%) [6]: 62% and 36% | Population Fragmented Nuclei (%) [6]: 8% and 3% | Population Healthy Nuclei (%) [6]: 75% and 89% | Population Hoechst High Intensity Objects (%) [6]: 3% and 7% | Population Membrane Permeable-Phenotype (%) [6]: 40% and 20% | Population Mitochondria Different-Phenotype (%) [6]: 53% and 26% | Population Mitotic Cells (%) [6]: 37% and 63% | Population Normal (%) [6]: 96% and 92% | Population Pyknosed Nuclei (%) [6]: 15% and 6% | Total Cell Count [6]: 106 and 180 | Population Apoptotic (%) [7]: 60% | Population Fragmented Nuclei (%) [7]: 20% | Population Healthy Nuclei (%) [7]: 45% | Population Hoechst High Intensity Objects (%) [7]: 8% | Population Membrane Permeable-Phenotype (%) [7]: 46% | Population Mitochondria Different-Phenotype (%) [7]: 98% | Population Mitotic Cells (%) [7]: 39% | Population Normal (%) [7]: 91% | Population Pyknosed Nuclei (%) [7]: 33% | Population Tubulin-Different-Phenotype (%) [7]: 100% | Total Cell Count [7]: 156 | Population Fragmented Nuclei (%) [8]: 16% | Population Healthy Nuclei (%) [8]: 54% | Population Hoechst High Intensity Objects (%) [8]: 11% | Population Membrane Permeable-Phenotype (%) [8]: 51% | Population Mitochondria Different-Phenotype (%) [8]: 96% | Population Mitotic Cells (%) [8]: 40% | Population Normal (%) [8]: 88% | Population Pyknosed Nuclei (%) [8]: 28% | Total Cell Count [8]: 60 | Population Apoptotic (%) [9]: 76% | Population Fragmented Nuclei (%) [9]: 22% | Population Healthy Nuclei (%) [9]: 44% | Population Hoechst High Intensity Objects (%) [9]: 4% | Population Membrane Permeable-Phenotype (%) [9]: 57% | Population Mitochondria Different-Phenotype (%) [9]: 91% | Population Mitotic Cells (%) [9]: 23% | Population Normal (%) [9]: 95% | Population Pyknosed Nuclei (%) [9]: 32% | Population Tubulin-Different-Phenotype (%) [9]: 100% | Total Cell Count [9]: 163 | Population Apoptotic (%) [10]: 45% | Population Fragmented Nuclei (%) [10]: 14% | Population Healthy Nuclei (%) [10]: 52% | Population Hoechst High Intensity Objects (%) [10]: 14% | Population Membrane Permeable-Phenotype (%) [10]: 84% | Population Mitochondria Different-Phenotype (%) [10]: 96% | Population Mitotic Cells (%) [10]: 55% | Population Normal (%) [10]: 85% | Total Cell Count [10]: 71

C=CCn1c(=O)c2cnc(Nc3ccc(N4CCN(C)CC4)cc3)nc2n1-c1cccc(C(C)(C)O)n1 [ADAVOSERTIB]
Population Apoptotic (%) [1]: 43% | Population Fragmented Nuclei (%) [1]: 11% | Population Healthy Nuclei (%) [1]: 60% | Population Hoechst High Intensity Objects (%) [1]: 3% | Population Membrane Permeable-Phenotype (%) [1]: 23% | Population Mitochondria Different-Phenotype (%) [1]: 15% | Population Mitotic Cells (%) [1]: 56% | Population Normal (%) [1]: 96% | Population Pyknosed Nuclei (%) [1]: 27% | Population Tubulin-Different-Phenotype (%) [1]: 21% | Total Cell Count [1]: 153 | Population Apoptotic (%) [2]: 12% | Population Fragmented Nuclei (%) [2]: 16% | Population Healthy Nuclei (%) [2]: 62% | Population Hoechst High Intensity Objects (%) [2]: 5% | Population Membrane Permeable-Phenotype (%) [2]: 13% | Population Mitochondria Different-Phenotype (%) [2]: 5% | Population Mitotic Cells (%) [2]: 87% | Population Normal (%) [2]: 94% | Population Pyknosed Nuclei (%) [2]: 21% | Population Tubulin-Different-Phenotype (%) [2]: 23% | Total Cell Count [2]: 165 | Population Apoptotic (%) [3]: 40% | Population Fragmented Nuclei (%) [3]: 25% | Population Healthy Nuclei (%) [3]: 13% | Population Hoechst High Intensity Objects (%) [3]: 8% | Population Membrane Permeable-Phenotype (%) [3]: 42% | Population Mitochondria Different-Phenotype (%) [3]: 47% | Population Mitotic Cells (%) [3]: 59% | Population Normal (%) [3]: 91% | Population Pyknosed Nuclei (%) [3]: 60% | Population Tubulin-Different-Phenotype (%) [3]: 80% | Total Cell Count [3]: 167 | Population Apoptotic (%) [4]: 44% | Population Fragmented Nuclei (%) [4]: 22% | Population Healthy Nuclei (%) [4]: 14% | Population Hoechst High Intensity Objects (%) [4]: 28% | Population Membrane Permeable-Phenotype (%) [4]: 37% | Population Mitochondria Different-Phenotype (%) [4]: 62% | Population Mitotic Cells (%) [4]: 55% | Population Normal (%) [4]: 71% | Population Pyknosed Nuclei (%) [4]: 62% | Population Tubulin-Different-Phenotype (%) [4]: 75% | Total Cell Count [4]: 76 | Population Apoptotic (%) [5]: 62% | Population Fragmented Nuclei (%) [5]: 20% | Population Healthy Nuclei (%) [5]: 41% | Population Hoechst High Intensity Objects (%) [5]: 8% | Population Membrane Permeable-Phenotype (%) [5]: 30% | Population Mitochondria Different-Phenotype (%) [5]: 25% | Population Mitotic Cells (%) [5]: 37% | Population Normal (%) [5]: 91% | Population Pyknosed Nuclei (%) [5]: 38% | Population Tubulin-Different-Phenotype (%) [5]: 38% | Total Cell Count [5]: 155 | Population Apoptotic (%) [6]: 50% | Population Fragmented Nuclei (%) [6]: 22% | Population Healthy Nuclei (%) [6]: 51% | Population Hoechst High Intensity Objects (%) [6]: 9% | Population Membrane Permeable-Phenotype (%) [6]: 21% | Population Mitochondria Different-Phenotype (%) [6]: 26% | Population Mitotic Cells (%) [6]: 50% | Population Normal (%) [6]: 90% | Population Pyknosed Nuclei (%) [6]: 26% | Population Tubulin-Different-Phenotype (%) [6]: 31% | Total Cell Count [6]: 149 | Population Apoptotic (%) [7]: 64% | Population Fragmented Nuclei (%) [7]: 36% | Population Healthy Nuclei (%) [7]: 11% | Population Hoechst High Intensity Objects (%) [7]: 13% | Population Membrane Permeable-Phenotype (%) [7]: 76% | Population Mitochondria Different-Phenotype (%) [7]: 82% | Population Mitotic Cells (%) [7]: 35% | Population Normal (%) [7]: 86% | Population Pyknosed Nuclei (%) [7]: 51% | Population Tubulin-Different-Phenotype (%) [7]: 88% | Total Cell Count [7]: 165 | Population Apoptotic (%) [8]: 68% | Population Fragmented Nuclei (%) [8]: 42% | Population Healthy Nuclei (%) [8]: 15% | Population Hoechst High Intensity Objects (%) [8]: 22% | Population Membrane Permeable-Phenotype (%) [8]: 75% | Population Mitochondria Different-Phenotype (%) [8]: 62% | Population Mitotic Cells (%) [8]: 31% | Population Normal (%) [8]: 77% | Population Pyknosed Nuclei (%) [8]: 42% | Population Tubulin-Different-Phenotype (%) [8]: 75% | Total Cell Count [8]: 67
